Test results published in ChEMBL document CHEMBL1165999, “Cytotoxic ent-kaurane diterpenoids from Isodon rubescens var. lushiensis” (J Nat Prod, 2010).

Experiments:
[1] = system: SK-BR-3; assay: Cytotoxicity against human SK-BR-3 cells after 48 hrs by MTT assay; type: functional, cell-based; settings: SK-BR-3, 48 h
Outline: (§1)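 Cells grown in RPMI-1640 or DMEM with 10% FBS at 37 °C, 5% CO2, seeded at 1 × 10^5 cells/mL. Adherent lines were left 12 h to attach; suspension cells were added just before dosing. Various concentrations were tested in triplicate for 48 h, with cisplatin and paclitaxel controls. MTT (100 µg) was then added for 4 h, cells lysed in 20% SDS-50% DMF, and OD read at 595 nm. IC50 was calculated by the Reed-Muench method.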

[2] = system: PANC-1; assay: Growth inhibition of human PANC1 cells after 48 hrs by MTT assay; settings: PANC-1, 48 h
[3] = system: HL-60; assay: Cytotoxicity against human HL60 cells after 48 hrs by MTT assay; type: functional, cell-based; settings: HL-60, 48 h; outline: as §1
[4] = system: SMMC-7721; assay: Cytotoxicity against human SMMC7721 cells after 48 hrs by MTT assay; type: functional, cell-based; settings: SMMC-7721, 48 h; outline: as §1
[5] = system: A549; assay: Cytotoxicity against human A549 cells after 48 hrs by MTT assay; type: functional, cell-based; settings: A549, 48 h; outline: as §1

Structure (SMILES) | IC50 [1] [µM] | IC50 [2] [µM] | IC50 [3] [µM] | IC50 [4] [µM] | IC50 [5] [µM]
C=C1C(=O)[C@@]23CC[C@@H]4C(C)(C)CC[C@H](O)[C@@]4(C)[C@@H]2[C@@H](O)C[C@@H]1[C@H]3O [PHYLLOSTACHYSIN H] | > 10 | > 10 | 6.4 | > 10 | > 10
C=C1C(=O)[C@@]23[C@@H]4C[C@@H]5C(C)(C)CCC[C@@]5([C@@H](O)O4)[C@@H]2[C@@H](O)C[C@@H]1[C@H]3O | 4.4 | 8.6 | 1.2 | 6.2 | 5.9
C=C1C(=O)[C@]23[C@H](O)[C@H]1CC[C@H]2[C@@]12CO[C@]3(O)[C@@H](O)[C@@H]1C(C)(C)CC[C@@H]2O [ORIDONIN] | > 10 | > 10 | 3.9 | > 10 | > 10
C=C1[C@@H]2CC[C@H]3[C@]45CCC[C@@](C)(COC(C)=O)[C@H]4[C@H](O)[C@](O)(OC5)[C@]3(C2)[C@@H]1O [ISOLUSHININ B] | > 10 | > 10 | > 10 | > 10 | > 10
C=C1C(=O)[C@@]23[C@H](O)C[C@@H]4C(C)(C)CCC[C@@]4(C)[C@@H]2[C@@H](O)C[C@@H]1[C@H]3O [PHYLLOSTACHYSIN F] | 3.3 | 4.5 | 0.85 | 5.5 | 3.3
C=C1C(=O)[C@@]23[C@H](O)C[C@@H]4C(C)(C)CCC[C@@]4(COC(C)=O)[C@@H]2[C@@H](O)[C@H](O)[C@@H]1[C@H]3O [ISOLUSHININ G] | > 10 | > 10 | > 10 | > 10 | > 10
C=C1[C@@H](O)[C@]23[C@H](O)[C@H]1CC[C@H]2[C@@]12CO[C@@]3(O)[C@@H](O)[C@@H]1C(C)(C)CC[C@@H]2O [ENMENOL] | > 10 | > 10 | 6.7 | > 10 | > 10
CC(=O)O[C@H]1C(=O)[C@@]2(C)[C@H]([C@H](OC(=O)c3ccccc3)[C@]3(O)C[C@H](OC(=O)[C@H](O)[C@@H](NC(=O)c4ccccc4)c4ccccc4)C(C)=C1C3(C)C)[C@]1(OC(C)=O)CO[C@@H]1C[C@@H]2O [PACLITAXEL] | 0.11 | < 0.008 | < 0.008 | < 0.008 | 1.4
CO[C@@H]1OC[C@]2(C)CCC[C@]3(COC(=O)[C@@]45C[C@@H](CC[C@H]43)[C@H](C)C5=O)[C@H]12 [LUDONGNIN G] | > 10 | > 10 | > 10 | > 10 | > 10
C=C1C(=O)[C@]23C[C@H]1C[C@@H](O)[C@H]2[C@@]1(CCC[C@@]2(C)COC(=O)[C@H]21)COC3=O [LUDONGNIN A] | > 10 | > 10 | 3.1 | > 10 | > 10
C=C1C(=O)[C@@]23[C@H](O)C[C@@H]4C(C)(C)CCC[C@@]4(CO)[C@@H]2[C@@H](O)C[C@@H]1[C@H]3O [KAMEBAKAURININ] | > 10 | > 10 | 1.8 | > 10 | > 10
C=C1[C@@H]2CC[C@H]3[C@]45CC[C@@H]6OC4O[C@@H](C[C@@H]5C6(C)C)[C@]3(C2)[C@@H]1O [ISOLUSHININ A] | > 10 | > 10 | > 10 | > 10 | > 10
C=C1[C@@H]2C[C@@H](O)[C@@H]3[C@](C2)(C(=O)O[C@H]2CC[C@@]4(C)CO[C@H]5OC[C@]23[C@H]54)[C@@H]1O [SCULPONEATIN B] | > 10 | > 10 | > 10 | > 10 | > 10
C=C1C(=O)[C@@]23[C@@H]4C[C@@H]5C(C)(C)CCC[C@@]5([C@@H](OC)O4)[C@@H]2[C@@H](O)C[C@@H]1[C@H]3O | 3.3 | 9.8 | 0.95 | 4.4 | 5.6
C=C1C(=O)[C@@]23[C@@H]4C[C@@H]5C(C)(C)CCC[C@@]5([C@@H](OC)O4)[C@@H]2[C@@H](OC(C)=O)C[C@@H]1[C@H]3O [ISOLUSHININ D] | 6.4 | 7 | 1.1 | 4.7 | 6.4
C=C1C(=O)[C@@]23[C@@H]4C[C@@H]5C(C)(C)CCC[C@@]5([C@@H](OCC)O4)[C@@H]2[C@@H](O)C[C@@H]1[C@H]3O | 2.4 | 5.2 | 0.64 | 3.5 | 4.2
C=C1C(=O)[C@@]23[C@H](O)C[C@@H]4C(C)(C)CCC[C@@]4(COC(C)=O)[C@@H]2[C@@H](O)C[C@@H]1[C@H]3O [FLEXICANLIN A] | > 10 | 5.7 | 0.64 | 9.9 | 9.8
C=C1C(=O)[C@@]23[C@@H]4C[C@@H]5C(C)(C)[C@H](O)CC[C@@]5([C@@H](OC)O4)[C@@H]2[C@@H](O)C[C@@H]1[C@H]3O [ISOLUSHININ F] | > 10 | > 10 | > 10 | > 10 | > 10
C=C1C(=O)[C@@]23[C@H](O)C[C@@H]4[C@@](C)(CO)CCC[C@@]4(COC(C)=O)[C@@H]2CC[C@@H]1[C@H]3O [ISOLUSHININ H] | 6.1 | 6.6 | 2.5 | > 10 | > 10
